# Compounds with a hit are over-represented: about 1.3% of the library has one in this group of screens.
# NTR1 agonist: agonists of human neurotensin receptor NTR1 | P30989 | NTR1-U2OS beta-arrestin-GFP spot imaging, agonist mode | activation, % at 20 µM | 330,000 compounds, 0.17% hits | AID 493036;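 active means activation at or above 40% of the spot to cytoplasm intensity ratio, with at least 20 cells analyzed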;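 further: 0% = DMSO without peptide and 100% = 100 nM NTR1 peptide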
# Arr AP2 block: inhibitors of human beta-arrestin and AP2 interaction | FITC-arrestin peptide / GST-AP2 beads, flow cytometry; AP2 beta2 appendage carries R879A mutation | inhibition, % at 10 µM | 340,000 compounds, 0.31% hits | AID 504490;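 active means inhibition above a set limit, near 3 SD of compounds lacking own fluorescence, cut at about 54% in these data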;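 further: plate controls were DMSO wells for no effect and 5 µM unlabelled arrestin peptide for full effect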
#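 System: GST-tagged AP2 beta2-adaptin appendage (R879A) on 4 µm glutathione beads / Reagent: FITC-arrestin peptide, 50 nM / Detection: HyperCyt-sampled flow cytometry, FL1 channel, ex 488/em 535 nm / Timing: 12 min plus 1 h, RT / Buffer or medium: PBS plus Tween 20 (0.05%) and BSA (0.1%)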
# PLC-gamma1 inh: PLC-gamma1 (human) inhibition, primary screen; P19174; purified PLC-gamma1, fluorogenic substrate, fluorescence; inhibition, % at 12.2 µM; 370,000 compounds, 0.84% hits
# Target sequence (P19174 whole entry, looked up): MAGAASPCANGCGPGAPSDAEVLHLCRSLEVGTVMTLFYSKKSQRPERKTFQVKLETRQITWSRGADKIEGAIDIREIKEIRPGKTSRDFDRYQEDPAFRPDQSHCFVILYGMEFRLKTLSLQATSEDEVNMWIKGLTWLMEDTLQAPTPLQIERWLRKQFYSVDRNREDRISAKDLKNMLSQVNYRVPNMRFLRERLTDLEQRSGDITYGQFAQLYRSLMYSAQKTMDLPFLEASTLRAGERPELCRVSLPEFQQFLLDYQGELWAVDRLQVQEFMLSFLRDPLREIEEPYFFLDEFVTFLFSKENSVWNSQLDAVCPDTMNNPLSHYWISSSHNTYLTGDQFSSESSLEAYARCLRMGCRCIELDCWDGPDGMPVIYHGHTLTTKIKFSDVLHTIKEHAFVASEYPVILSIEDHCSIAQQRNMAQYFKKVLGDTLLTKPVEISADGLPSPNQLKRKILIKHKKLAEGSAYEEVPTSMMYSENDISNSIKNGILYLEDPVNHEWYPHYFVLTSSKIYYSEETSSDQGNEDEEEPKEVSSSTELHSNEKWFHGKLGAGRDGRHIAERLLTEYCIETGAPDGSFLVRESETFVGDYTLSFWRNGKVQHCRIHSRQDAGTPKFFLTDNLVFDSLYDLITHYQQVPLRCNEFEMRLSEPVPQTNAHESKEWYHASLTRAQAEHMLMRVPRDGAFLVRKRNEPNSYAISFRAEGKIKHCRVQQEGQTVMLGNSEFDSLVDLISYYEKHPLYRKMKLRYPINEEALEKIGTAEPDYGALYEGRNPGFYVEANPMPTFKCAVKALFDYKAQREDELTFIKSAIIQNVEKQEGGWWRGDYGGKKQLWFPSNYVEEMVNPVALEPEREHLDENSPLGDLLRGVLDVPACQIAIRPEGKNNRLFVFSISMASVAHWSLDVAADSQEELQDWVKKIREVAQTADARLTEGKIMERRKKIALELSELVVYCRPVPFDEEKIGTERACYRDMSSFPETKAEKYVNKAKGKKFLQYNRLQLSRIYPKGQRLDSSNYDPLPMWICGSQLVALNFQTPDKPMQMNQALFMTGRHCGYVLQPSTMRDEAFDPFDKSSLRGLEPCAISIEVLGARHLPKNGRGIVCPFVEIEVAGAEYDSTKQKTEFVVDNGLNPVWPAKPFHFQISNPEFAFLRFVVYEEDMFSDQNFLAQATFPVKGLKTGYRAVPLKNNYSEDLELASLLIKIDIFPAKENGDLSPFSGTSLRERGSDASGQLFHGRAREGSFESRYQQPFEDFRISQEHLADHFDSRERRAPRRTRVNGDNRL
# PLCb3 inh: PLC-beta3 (human) inhibition, primary screen; AID 720704; Purified PLC-beta3, fluorogenic substrate, fluorescence; inhibition, % at 12.2 µM; 370,000 compounds, 0.18% hits; in the data active means inhibition above about 11%;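 further: 0% = median of compound wells on plate and 100% = full blocker control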
# PLCgamma1 ctr: counter-screen for PLC-beta3 inhibitors: inhibitors of human PLC-gamma1; shares compounds with PLC-gamma1 inh; purified PLC-gamma1, fluorogenic substrate, fluorescence; inhibition, % at 12.3 µM; 3,300 compounds, 3.1% hits; AID 743258
# PLCbeta3 conf: human PLC-beta3 inhibition, confirmation. AID 743261. shares compounds with PLC-gamma1 inh. purified PLC-beta3, fluorogenic substrate fluorescence. inhibition, % at 12.3 µM. 3,300 compounds, 1% hits; in the data active means inhibition above about 11%
# * hit, by the source's call; i = inactive; / = no result given; ! = not active in a repeat. Unless noted, no stated cut-off is given here; in the data, active means inhibition above about 9.5%; inactive means the rest.
SMILES,NTR1 agonist,Arr AP2 block,PLC-gamma1 inh,PLCb3 inh,PLCgamma1 ctr,PLCbeta3 conf
Cc1nn(CC(=O)N2CCCC2)c(=O)c2nn(-c3ccccc3)c(C)c12,0.5,25.4,3.4,11.8*,-4.3,1.5
O=C(N=C1N(Cc2ccccc2)[C@@H](Cc2ccccc2)[C@]2(C=C3CCCCC3n3c(=O)n(-c4ccccc4)c(=O)n32)N1C(=O)OCc1ccccc1)c1ccccc1 (stereo partly drawn),/,/,0.6,-0.6,/,/
O=C1CCCN1c1ccc(S(=O)(=O)Oc2cccc(Cl)c2)cc1[N+](=O)[O-],0.4,-1.2,9.6*,3.2,-3.1,3.8
COc1ccc(NC(=O)CCn2c(=S)[nH]c3ccccc3c2=O)cc1,-0.2,25.0,1.7,-0.8,/,/
Cc1ccc(NC(=S)N/C(=N/S(=O)(=O)c2ccccc2)c2ccccc2)cc1,-3.3,-12.8,16.5*!,-2.0,-4.1,-0.9
COc1ccc(CN2CCC(CNC(=O)NCc3ccccc3)CC2)cc1,/,/,-1.2,2.0,/,/
COc1cc2[nH]c(=O)n(C3CCCCC3)c(=O)c2cc1OC,0.9,-3.5,12.7*,14.0*,-6.9,-3.1
CN(C(=O)CS(=O)(=O)Cc1ccccc1Cl)c1ccccc1,2.3,32.6,1.9,0.1,/,/
COC(=O)CSc1nc(C)cc(C)c1C#N,1.5,0.8,-86.9,-84.8,/,/
O=C(OCc1ccc(CSc2nnc(-c3cccc4ccccc34)o2)cc1)c1ccc(F)cc1,/,/,4.3,-4.6,/,/
CCC(=O)N1CCc2cc(S(=O)(=O)CCC(=O)NCCc3ccc(S(N)(=O)=O)cc3)ccc21,-0.3,9.1,10.3*,-1.7,-1.2,-2.1
Cc1ccc(C(=O)C2CCN(CC(=O)NCc3cccs3)CC2)cc1,/,/,-4.1,-2.6,/,/
Cc1nnc(N/N=C/c2cccc(C(F)(F)F)c2)n1N,-0.2,3.8,13.3*,10.5,-2.9,-0.4
Cc1ccc(-n2nnnc2SCC(=O)c2c(N)n(CC(C)C)c(=O)n(C)c2=O)cc1,4.6,10.0,10.8*,2.8,-4.6,0.6
CCCNC(=O)c1cc(C2CCCCN2C(=O)c2ccc3c(c2)CCO3)on1 (stereo not drawn),/,/,47.6*,-0.2,-5.9,-3.6
CCCCc1c(-c2ccccc2OC)ncn1Cc1ccc(Br)cc1,/,/,0.7,-2.0,/,/
COc1ccc(C(=O)N2CCC(C(=O)Nc3ccc4c(c3)OCCO4)CC2)cc1,-0.7,-4.7,9.0,12.0*,-7.6,-1.6
CNC(=S)N(Cc1ccc(OC)cc1)C1CC(=O)N(c2ccc(Cl)cc2)C1=O (stereo not drawn),1.6,1.6,9.6*,2.8,8.5,7.5
CS(=O)(=O)N(CC(=O)N/N=C/c1ccccc1C(=O)O)c1cccc(Cl)c1Cl,0.9,3.0,-3.0,-7.9,/,/
CCNC(=O)N(C)[C@H]1C[C@H]2c3[nH]c4cccc(-c5cccc(F)c5)c4c3CCN2C(=O)[C@H]1[C@H](C)O,/,/,-496.5,i,/,/
COC(=O)[C@]12C[C@H](CC(=O)NCCCN3CCCC3=O)C(=O)N(CCC3=CCCCC3)C1=C[C@H](C1CCCC1)O[C@@H]2C,/,/,1.0,1.3,/,/
C=CCNC(=O)NC[C@@]1(C(=O)OC)CC(=O)N(C)[C@@H]1c1ccccc1,/,/,-0.3,3.5,/,/
COc1cc(C(=O)NCCN2C(=O)S/C(=C\c3cccs3)C2=O)cc(OC)c1OC,3.4,-1.5,10.2*,0.6,0.8,1.9
O=C(Nc1ccc(N2CCN(C(=O)c3cccs3)CC2)c(Cl)c1)c1ccco1,-1.2,21.4,14.3*,2.7,-4.2,-6.7
Nc1ncnc2c1ncn2[C@@H]1O[C@H](COS(=O)(=O)O)[C@@H](O)[C@H]1O,-0.4,6.6,0.7,0.7,/,/
SMILES,NTR1 agonist,Arr AP2 block,PLC-gamma1 inh,PLCb3 inh,PLCgamma1 ctr,PLCbeta3 conf
O=C(C1CCN(S(=O)(=O)c2ccc(Cl)cc2)CC1)N1CCCC1,-0.5,1.6,3.7,3.2,/,/
Cc1ccc(S(=O)(=O)N2CCOCC2)cc1NC(=O)c1cc2c(s1)CCC2,0.2,8.7,10.1*,3.2,-5.8,-2.4
NC(=O)C1=CN([C@@H]2O[C@H](COP(=O)(O)OP(=O)(O)OC[C@H]3O[C@@H](n4cnc5c(N)ncnc54)[C@H](O)[C@@H]3O)[C@@H](O)[C@H]2O)C=CC1,/,/,29.2*,-10.6,32.0*,-18.3
Cc1cc(-c2nc(C)c(C(=O)NNS(=O)(=O)c3cccc(C(F)(F)F)c3)s2)no1,-0.1,-2.2,10.5*,2.2,-2.5,-0.9
O=C(Nc1ccccc1Cl)c1ccc(-n2cccn2)c([N+](=O)[O-])c1,-0.7,16.1,10.7*,-2.5,-4.0,-0.4
C[C@]1(O)CC(=O)C=C[C@H]1Nc1ccccc1,/,-1.4,17.1*,0.8,-4.4,-1.3
Cc1cccc(-c2nnc(SCC(=O)Nc3ccc(OCc4ccccc4)cc3)n2Cc2ccco2)c1,/,/,7.9,2.2,/,/
O=C(Nc1ccc(N2C(=O)CC3(CCCCC3)C2=O)c(Cl)c1)c1ccccn1,/,/,-1.1,4.2,/,/
Nc1n[nH]c(N)c1N=Nc1ccc(Cl)cc1,0.2,-16.6,19.8*,14.4*,6.0,6.0

# Screening results: PubChem BioAssay, several laboratories
